Tested on: U2OS
Assay: Multiplex assay against U2OS
Type: toxicity, cell-based
Settings: human
Procedure, shortened: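 Imaging took place on a CQ1 microscope at 37°C and 5% CO2 once compound had been added to live cells stained at seeding with Hoechst33342, BioTracker Green Microtubule Cytoskeleton Dye, MitoTracker Red and Annexin V Alexa Fluor 680. CellPathfinder machine-learning gating classed cells as Hoechst high-intensity objects or normal cells, classed normal cells as having healthy, pyknosed or fragmented nuclei, and classed pyknosed cells as mitotic or apoptotic. Tubulin, mitochondrial-mass and membrane-permeability phenotypes are per cents of the healthy-nucleus cells.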

[1] = 12 h, 1 µM, compound concentration 1 uM, replicate 1
[2] = 12 h, 1 µM, compound concentration 1 uM, replicate 2
[3] = 12 h, 10 µM, compound concentration 10 uM, replicate 1
[4] = 12 h, 10 µM, compound concentration 10 uM, replicate 2
[5] = 24 h, 1 µM, compound concentration 1 uM, replicate 1
[6] = 24 h, 1 µM, compound concentration 1 uM, replicate 2
[7] = 24 h, 10 µM, compound concentration 10 uM, replicate 1
[8] = 24 h, 10 µM, compound concentration 10 uM, replicate 2
[9] = 48 h, 1 µM, compound concentration 1 uM, replicate 1
[10] = 48 h, 1 µM, compound concentration 1 uM, replicate 2
[11] = 48 h, 10 µM, compound concentration 10 uM, replicate 1
[12] = 48 h, 10 µM, compound concentration 10 uM, replicate 2

Cl.N=C(N)NC(=O)Cc1c(Cl)cccc1Cl [GUANFACINE HYDROCHLORIDE]
Population Apoptotic (%) [1]: 80%
Population Fragmented Nuclei (%) [1]: 28%
Population Healthy Nuclei (%) [1]: 55%
Population Hoechst High Intensity Objects (%) [1]: 4%
Population Membrane Permeable-Phenotype (%) [1]: 5%
Population Mitochondria Different-Phenotype (%) [1]: 1%
Population Mitotic Cells (%) [1]: 19%
Population Normal (%) [1]: 95%
Population Pyknosed Nuclei (%) [1]: 16%
Population Tubulin-Different-Phenotype (%) [1]: 2%
Total Cell Count [1]: 165
Population Apoptotic (%) [2]: 100%
Population Fragmented Nuclei (%) [2]: 20%
Population Healthy Nuclei (%) [2]: 72%
Population Hoechst High Intensity Objects (%) [2]: 2%
Population Membrane Permeable-Phenotype (%) [2]: 8%
Population Mitochondria Different-Phenotype (%) [2]: 2%
Population Mitotic Cells (%) [2]: 0%
Population Normal (%) [2]: 97%
Population Pyknosed Nuclei (%) [2]: 7%
Population Tubulin-Different-Phenotype (%) [2]: 6%
Total Cell Count [2]: 129
Population Apoptotic (%) [3]: 87%
Population Fragmented Nuclei (%) [3]: 27%
Population Healthy Nuclei (%) [3]: 61%
Population Hoechst High Intensity Objects (%) [3]: 1%
Population Membrane Permeable-Phenotype (%) [3]: 10%
Population Mitochondria Different-Phenotype (%) [3]: 3%
Population Mitotic Cells (%) [3]: 12%
Population Normal (%) [3]: 98%
Population Pyknosed Nuclei (%) [3]: 11%
Population Tubulin-Different-Phenotype (%) [3]: 7%
Total Cell Count [3]: 280
Population Apoptotic (%) [4]: 77%
Population Fragmented Nuclei (%) [4]: 18%
Population Healthy Nuclei (%) [4]: 74%
Population Membrane Permeable-Phenotype (%) [4]: 12%
Population Mitochondria Different-Phenotype (%) [4]: 7%
Population Mitotic Cells (%) [4]: 22%
Population Pyknosed Nuclei (%) [4]: 7%
Population Tubulin-Different-Phenotype (%) [4]: 10%
Total Cell Count [4]: 130
Population Apoptotic (%) [5]: 75%
Population Fragmented Nuclei (%) [5]: 32%
Population Healthy Nuclei (%) [5]: 56%
Population Hoechst High Intensity Objects (%) [5]: 3%
Population Membrane Permeable-Phenotype (%) [5]: 5%
Population Mitochondria Different-Phenotype (%) [5]: 3%
Population Mitotic Cells (%) [5]: 25%
Population Normal (%) [5]: 96%
Population Pyknosed Nuclei (%) [5]: 10%
Population Tubulin-Different-Phenotype (%) [5]: 2%
Total Cell Count [5]: 194
Population Apoptotic (%) [6]: 83%
Population Fragmented Nuclei (%) [6]: 18%
Population Healthy Nuclei (%) [6]: 74%
Population Hoechst High Intensity Objects (%) [6]: 0%
Population Membrane Permeable-Phenotype (%) [6]: 8%
Population Mitochondria Different-Phenotype (%) [6]: 4%
Population Mitotic Cells (%) [6]: 16%
Population Normal (%) [6]: 99%
Population Pyknosed Nuclei (%) [6]: 7%
Population Tubulin-Different-Phenotype (%) [6]: 5%
Total Cell Count [6]: 160
Population Apoptotic (%) [7]: 84%
Population Fragmented Nuclei (%) [7]: 25%
Population Healthy Nuclei (%) [7]: 64%
Population Hoechst High Intensity Objects (%) [7]: 0%
Population Membrane Permeable-Phenotype (%) [7]: 9%
Population Mitochondria Different-Phenotype (%) [7]: 2%
Population Mitotic Cells (%) [7]: 15%
Population Normal (%) [7]: 99%
Population Pyknosed Nuclei (%) [7]: 9%
Population Tubulin-Different-Phenotype (%) [7]: 4%
Total Cell Count [7]: 326
Population Apoptotic (%) [8]: 83%
Population Fragmented Nuclei (%) [8]: 15%
Population Healthy Nuclei (%) [8]: 76%
Population Hoechst High Intensity Objects (%) [8]: 2%
Population Membrane Permeable-Phenotype (%) [8]: 10%
Population Mitochondria Different-Phenotype (%) [8]: 4%
Population Mitotic Cells (%) [8]: 16%
Population Normal (%) [8]: 97%
Population Pyknosed Nuclei (%) [8]: 7%
Population Tubulin-Different-Phenotype (%) [8]: 5%
Total Cell Count [8]: 160
Population Apoptotic (%) [9]: 89%
Population Fragmented Nuclei (%) [9]: 28%
Population Healthy Nuclei (%) [9]: 60%
Population Hoechst High Intensity Objects (%) [9]: 2%
Population Membrane Permeable-Phenotype (%) [9]: 4%
Population Mitochondria Different-Phenotype (%) [9]: 3%
Population Mitotic Cells (%) [9]: 10%
Population Normal (%) [9]: 97%
Population Pyknosed Nuclei (%) [9]: 10%
Population Tubulin-Different-Phenotype (%) [9]: 3%
Total Cell Count [9]: 262
Population Apoptotic (%) [10]: 90%
Population Fragmented Nuclei (%) [10]: 16%
Population Healthy Nuclei (%) [10]: 73%
Population Hoechst High Intensity Objects (%) [10]: 3%
Population Membrane Permeable-Phenotype (%) [10]: 8%
Population Mitochondria Different-Phenotype (%) [10]: 4%
Population Mitotic Cells (%) [10]: 9%
Population Normal (%) [10]: 96%
Population Tubulin-Different-Phenotype (%) [10]: 6%
Total Cell Count [10]: 217
Population Apoptotic (%) [11]: 90%
Population Fragmented Nuclei (%) [11]: 21%
Population Healthy Nuclei (%) [11]: 68%
Population Hoechst High Intensity Objects (%) [11]: 2%
Population Membrane Permeable-Phenotype (%) [11]: 8%
Population Mitochondria Different-Phenotype (%) [11]: 3%
Population Mitotic Cells (%) [11]: 9%
Population Normal (%) [11]: 97%
Population Pyknosed Nuclei (%) [11]: 10%
Population Tubulin-Different-Phenotype (%) [11]: 4%
Total Cell Count [11]: 440
Population Apoptotic (%) [12]: 95%
Population Fragmented Nuclei (%) [12]: 14%
Population Healthy Nuclei (%) [12]: 74%
Population Hoechst High Intensity Objects (%) [12]: 1%
Population Membrane Permeable-Phenotype (%) [12]: 10%
Population Mitochondria Different-Phenotype (%) [12]: 1%
Population Mitotic Cells (%) [12]: 4%
Population Normal (%) [12]: 98%
Population Pyknosed Nuclei (%) [12]: 11%
Population Tubulin-Different-Phenotype (%) [12]: 3%
Total Cell Count [12]: 213

Source: ChEMBL document CHEMBL5058577, “EUbOPEN Chemogenomics Library 2 (Multiplex)” (2022)
